Measured values pooled from the literature.
Each line is one published result; the experiments were not run side by side.
Target: 5'-AMP-activated protein kinase catalytic subunit alpha-2 (PRKAA2, Homo sapiens, UniProt P54646)

Compound	assay	conditions	measurement	result
C=CC(=O)Nc1cc(Nc2nccc(Nc3cc(Cl)c(F)cc3C(C)(C)O)n2)c(OC)cc1N1CC[C@@H](N(C)C)C1	enzyme activity, inhibitor	1 µM	inhibition	12%
c1ccc(CNc2nc(N3CCOc4ccccc43)nc3c2CCCC3)cc1	target engagement in cells, inhibitor, chemoproteomics	20 mM	inhibition	-6.2%
COc1cc(-c2cc(-c3ccc(N4CCNCC4)cc3)cnc2C)cc(OC)c1OC	enzyme activity, inhibitor	1 µM	inhibition	1%
CCCS(=O)(=O)Nc1ccc(F)c(C(=O)c2c[nH]c3ncc(-c4ccc(Cl)cc4)cc23)c1F	enzyme activity, inhibitor	1 µM	inhibition	< 20%
CN([C@@H]1CCc2c(CC(=O)O)c3cc(S(C)(=O)=O)ccc3n2C1)S(=O)(=O)c1ccc(F)cc1	cell-free assay, competition with immobilised ligand	1 µM	remaining binding	100%
Cc1cnc(NC2CCOCC2)nc1-n1cnc(C(=O)NC(CN)c2cc(F)cc(Cl)c2)c1 (stereo not drawn)	enzyme activity, inhibitor, radiometric	1 µM	remaining activity	31%
CC(=O)N1CCC(c2ccc(C(=O)NC3=NCCN3)cc2C(F)(F)F)CC1	cell-free assay, competition with immobilised ligand	1 µM	remaining binding	100%
CCCOc1ccc(OC)c(F)c1C(=O)c1ccc(C(=O)N[C@@H]2CNC[C@H]2NC(=O)c2ccc3[nH]ncc3c2)cc1	enzyme activity, inhibitor	0.75 µM	remaining activity	6%
O=C(O)[C@H]1[C@H](Cn2nnc3ccccc3c2=O)CC[C@@H]1C(=O)c1ccc(OCCC2CCOCC2)cc1	cell-free assay, competition with immobilised ligand	1 µM	remaining binding	100%
COc1cc(Cl)c(C(=O)N[C@@H](CN[C@H]2CC[C@@H](N)CC2)Cc2ccc(C#N)cc2)cc1-c1ccc(CN[C@H](C)c2ccc(C)cc2)o1	enzyme activity, inhibitor	1 µM	remaining activity	89%
CCCCNc1ncc2c(-c3ccc(F)cc3)nn(C[C@H]3CC[C@H](N)CC3)c2n1	target engagement in cells, inhibitor, chemoproteomics	20 mM	inhibition	22.8%
CC(=O)N1CCC(c2ccc(C(=O)NC(=N)N)cc2C(F)(F)F)CC1	cell-free assay, competition with immobilised ligand	1 µM	remaining binding	100%
